# Source: PubChem
# Sampled rows, rich in hits. Any-hit rate of the full collection: about 2.1%.
# Xi reactivation: activators of inactive X chromosome reactivation, primary screen, imaging, XiGFP fibroblasts, GFP high-content imaging, set 2 | XiGFP mouse fibroblasts, % GFP-positive cells imaging, 3 d; cells co-treated with 5-aza-dC sensitizer; scaled so ellipticine positive control = 100% | activation, % at 7.58 µM | 360,000 tested, 0.055% active | AID 743238, 2013;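 active = mean normalized replicate activation at least 10% and every replicate at or above 10%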;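 also: 0% = median of on-plate neutral control wells and 100% = ellipticine 6 µM median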
#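 Schedule: 3 d treatment, 15 min room-temperature fixation; system: 68-5-11 XiGFP fibroblast line; buffer or medium: DMEM plus 5-aza-dC sensitizer; control set: ellipticine 6 µM positive control; compound: one concentration, pinned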
# C2C12 statin: suppressors of statin myotoxicity in C2C12 myotubes, primary screen, cell-based, single point, plate reader; C2C12 myotubes + simvastatin, ATP luminescence, 48 h; scaled: DMSO 0, geranylgeraniol control 100; rescue of ATP level, % at 7.49 µM; 330,000 tested, 0.78% active;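 active = mean ATP rescue above about 67%, or every replicate alone reaching that limit, limit read from the data, passing the limit was not always enough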;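 also: myotubes were challenged with 10 µM simvastatin during compound exposure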
# DENV2 CPE: inhibitors of DENV2 cytopathic effect, primary screen, cell-based, plate reader, single concentration; CPE inhibition, % at 9.99 µM; 350,000 tested, 1.7% active; DENV2-infected cells, cytopathic effect rescue; in the data active = CPE inhibition above about 20%, passing the limit was not always enough; tested in BHK-21 cells;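 also: 0% = median of neutral control wells and 100% = median of positive control wells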
# Cneo AK release: Cryptococcus neoformans cell lysis inducers, primary screen, AK release luminescence, single concentration | C. neoformans lysis, adenylate kinase release luminescence, 4 h; normalised: neutral wells 0, clomiphene wells 100 | lysis activity, % at 15 µM | 360,000 tested, 0.2% active | AID 651654, 2012;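 active = mean lysis activity across replicates of at least 80%, whatever share of replicates individually reach that level; inactive = mean lysis activity below 80%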
#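 Assay system: log-phase C. neoformans yeast / Quantity: yeast cell density of 5 × 10^6 cells/mL / Medium: fresh YPD growth medium / Compound: single dose / Timing: static 4 h at 37 °C with compound, 1 h detection / Measured by: adenylate kinase release luminescence / Read-out: lysis from increased AK signal / Benchmarks: Clomiphene as positive lysis control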
# Active calls of the source: *; x = no result shown; ! = repeats disagree.
SMILES,Xi reactivation,C2C12 statin,DENV2 CPE,Cneo AK release
CCc1c(Cl)nc(N)nc1Nc1ccccc1Cl,0.1,2.9,-12.2,-0.2
C[C@@H]1CN([C@@H](C)CO)C(=O)CCCn2cc(nn2)CO[C@@H]1CN(C)C(=O)c1cc(-c2ccccc2)on1,-0.2,4.1,x,x
COc1cccc(S(=O)(=O)Nc2ccc3c(c2)C(=O)N(C)C[C@@H](OC)[C@@H](C)CN(C(=O)Cc2cccnc2)[C@H](C)CO3)c1,0.0,11.9,51.8*,-0.7
COc1ccc(S(=O)(=O)N(C)C[C@@H]2Oc3cc(C#CC4CC4)ccc3S(=O)(=O)N([C@H](C)CO)C[C@@H]2C)cc1,0.6,-8.6,-2.4,2.3
COc1ccc2c3c([nH]c2c1)[C@H](CO)N(C(=O)C1CCCC1)CC31CCN(C)CC1,0.2,x,-4.2,x
CCCCn1c(N)c(N(CCC(C)C)C(=O)C2CC(=O)N(c3ccccc3OCC)C2)c(=O)[nH]c1=O (stereo not given),-0.1,11.1,66.1*,1.4
CCCC#Cc1ccc([C@@H]2[C@@H](CO)N(C(=O)C3CC3)[C@H]2C#N)cc1,-0.1,-0.5,62.6*,-0.5
CCCN1C[C@H](C)[C@H](OC)CN(C)C(=O)c2cc(NC(=O)c3cccc(OC)c3)ccc2OC[C@@H]1C,0.2,-3.7,x,x
O=C(Nc1ccc(C(F)(F)F)cc1)N[C@H]1CC[C@@H](CC(=O)N2CCCCC2)O[C@H]1CO,-0.1,4.2,-0.5,12.6
CC(=O)Nc1ccc(/C=C2\Sc3ccccc3C2=O)cc1,-0.1,x,0.5,x
O=C(CCN1C(=O)c2ccccc2C1=O)Nc1ccc2c(c1)OCCO2,x,5.7,x,-0.3
O=C(Nc1ccccc1F)N1C[C@H]2[C@@H](c3ccccc31)[C@@H](CO)N2C(=O)C1CCCCC1,0.0,3.0,60.9*,0.4
COc1ccc(-c2cnc3c(c2)C(=O)N([C@@H](C)CO)C[C@H](C)[C@@H](CN(C)Cc2ccccc2)O3)cc1,0.1,35.3,47.8*,-4.2
COC(=O)C[C@H]1C=C[C@@H](NS(=O)(=O)c2ccc(OC)cc2)[C@@H](CO)O1,0.4,-8.0,18.4,15.1
COc1cc(C2=NOC(C(=O)NCc3cccs3)C2)cc(OC)c1OC (stereo not given),x,87.3*,x,-0.1
CC(=O)Nc1ccc2c(c1)C(=O)N(C)[C@H]1CC[C@@H](CC(=O)NCc3ccc4c(c3)OCO4)O[C@@H]1CO2,0.2,4.6,19.6,6.2
C[C@H](CO)N1C[C@H](C)[C@@H](CN(C)Cc2ccc(Oc3ccccc3)cc2)Oc2ccc(NC(=O)Nc3cccc4ccccc34)cc2CC1=O,0.0,74.5*,-6.5,3.6
O=C(C1CCCC1)N1CC[C@@H]2[C@@H](CO)Nc3ccc(Br)cc3[C@@H]21,0.0,x,-7.1,x
CC(C)COC(=O)c1ccccc1N1C(=O)C2C3CCC(C3)C2C1=O (stereo not given),0.0,x,17.9,x
CN1C(=O)c2cc(NC(=O)c3cnccn3)ccc2OC[C@@H]2O[C@H](CC(=O)NC3CCC3)CC[C@H]21,0.3,21.0,13.0,5.2
O=C(NCc1cccs1)c1cccc(Nc2nc3ccc(Br)cc3[nH]2)c1,0.4,-12.1,22.3*,0.5
O=C(C[C@H]1CC[C@@H]2[C@H](COC[C@@H](O)CN2S(=O)(=O)c2cccc(F)c2)O1)NCCCN1CCOCC1,-0.2,0.3,3.8,-1.4
O=C(C1CC1)N1CC(=O)N2[C@@H](CO)[C@@H](c3ccc(C#CC4CCCC4)cc3)[C@@H]2C1,0.2,x,-10.8,x
COc1cccc(-c2ccc3n(c2=O)C[C@H]2[C@H](CO)[C@@H](C(=O)NC4CCC4)[C@@H]3N2C)c1,0.3,-2.4,5.0,-3.3
CC[n+]1c(/C=C2\Sc3ccccc3N2C)ccc2cccc(C)c21,105.1*,x,10.7,-7.7
CN1C(C)(C)c2ccccc2OS1(=O)=O,0.0,-19.0,25.0*,-0.3
Cc1cc(=O)nc2c3ccccc3n(C(C)C(=O)NCCN3CCOCC3)n12 (stereo not given),0.0,-18.4,35.3*,-1.0
S=C(NCc1ccco1)N1CCN(C(c2ccccc2)c2ccccc2)CC1,x,86.3*,-1.9,7.7
